According to ChEMBL document CHEMBL3286372, “Design, synthesis and structure-activity relationship of novel semi-synthetic flavonoids as antiproliferative agents” (2014):

Experiments:
Type in all cases: functional
[1] = Growth inhibition of human MOLT4 cells at 10 uM after 48 hrs by sulforhodamine B assay relative to control; conditions: MOLT-4, 48 h, read-out: GI
Outline: (§1)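 NCI-60 primary screen at a single 10 µM dose. Continuous 48 h exposure, with growth or viability estimated by sulforhodamine B protein staining. Reported as percent growth inhibition of treated cells relative to untreated growth.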

CCRF-CEM = experiment: Growth inhibition of human CCRF-CEM cells at 10 uM after 48 hrs by sulforhodamine B assay relative to control; conditions: read-out: GI
Outline: (§2)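 NCI-60 primary screen at a single dose of 10 µM with 48 h continuous exposure. Growth or viability read by sulforhodamine B protein staining and expressed as percent growth inhibition versus untreated cells.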

RPMI-8226 = experiment: Growth inhibition of human RPMI8226 cells at 10 uM after 48 hrs by sulforhodamine B assay relative to control; conditions: RPMI-8226, 48 h, read-out: GI; outline: as §1
SK-MEL-5 = experiment: Growth inhibition of human SK-MEL-5 cells at 10 uM after 48 hrs by sulforhodamine B assay relative to control; conditions: SK-MEL-5, 48 h, read-out: GI; outline: as §1
U-251 = experiment: Growth inhibition of human U251 cells at 10 uM after 48 hrs by sulforhodamine B assay relative to control; conditions: U-251, 48 h, read-out: GI
Outline: (§3)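 NCI-60 primary single-dose screen at 10 µM with continuous 48 h exposure. Cell viability/growth read by sulforhodamine B protein staining. Reported as percent growth inhibition relative to untreated cells.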

[2] = Growth inhibition of human SF295 cells at 10 uM after 48 hrs by sulforhodamine B assay relative to control; conditions: SF-295, 48 h, read-out: GI; outline: as §1
[3] = Growth inhibition of human UO31 cells at 10 uM after 48 hrs by sulforhodamine B assay relative to control; conditions: UO-31, 48 h, read-out: GI; outline: as §3
T47D = experiment: Growth inhibition of human T47D cells at 10 uM after 48 hrs by sulforhodamine B assay relative to control; conditions: read-out: GI; outline: as §1
SR = experiment: Growth inhibition of human SR cells at 10 uM after 48 hrs by sulforhodamine B assay relative to control; conditions: read-out: GI; outline: as §1
MCF7 = experiment: Growth inhibition of human MCF7 cells at 10 uM after 48 hrs by sulforhodamine B assay relative to control; conditions: MCF7, 48 h, read-out: GI; outline: as §2
MDA-MB-435 = experiment: Growth inhibition of human MDA-MB-435 cells at 10 uM after 48 hrs by sulforhodamine B assay relative to control; conditions: MDA-MB-435, 48 h, read-out: GI; outline: as §2
NCI-H460 = experiment: Growth inhibition of human NCI-H460 cells at 10 uM after 48 hrs by sulforhodamine B assay relative to control; conditions: NCI-H460, 48 h, read-out: GI; outline: as §1
[4] = Growth inhibition of human NCI-ADR-RES cells at 10 uM after 48 hrs by sulforhodamine B assay relative to control; conditions: read-out: GI; outline: as §1
[5] = Growth inhibition of human BT549 cells at 10 uM after 48 hrs by sulforhodamine B assay relative to control; conditions: BT-549, 48 h, read-out: GI; outline: as §2
[6] = Growth inhibition of human OVCAR3 cells at 10 uM after 48 hrs by sulforhodamine B assay relative to control; conditions: OVCAR-3, 48 h, read-out: GI; outline: as §1
[7] = Growth inhibition of human SF539 cells at 10 uM after 48 hrs by sulforhodamine B assay relative to control; conditions: SF-539, 48 h, read-out: GI; outline: as §1
MDA-MB-468 = experiment: Growth inhibition of human MDA-MB-468 cells at 10 uM after 48 hrs by sulforhodamine B assay relative to control; conditions: MDA-MB-468, 48 h, read-out: GI; outline: as §1
HCT-116 = experiment: Growth inhibition of human HCT116 cells at 10 uM after 48 hrs by sulforhodamine B assay relative to control; conditions: HCT-116, 48 h, read-out: GI; outline: as §2
[8] = Growth inhibition of human RXF393 cells at 10 uM after 48 hrs by sulforhodamine B assay relative to control; conditions: RXF 393, 48 h, read-out: GI; outline: as §1
TK-10 = experiment: Growth inhibition of human TK10 cells at 10 uM after 48 hrs by sulforhodamine B assay relative to control; conditions: TK-10, 48 h, read-out: GI; outline: as §3
NCI-H522 = experiment: Growth inhibition of human NCI-H522 cells at 10 uM after 48 hrs by sulforhodamine B assay relative to control; conditions: NCI-H522, 48 h, read-out: GI; outline: as §1
HL-60(TB) = experiment: Growth inhibition of human HL-60(TB) cells at 10 uM after 48 hrs by sulforhodamine B assay relative to control; conditions: HL-60, 48 h, read-out: GI
Outline: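 Single-dose primary screen at 10 µM across the NCI 60 panel, 48 h continuous exposure. Growth estimated by sulforhodamine B protein staining and reported as percentage growth inhibition relative to untreated control.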

[9] = Growth inhibition of human OVCAR8 cells at 10 uM after 48 hrs by sulforhodamine B assay relative to control; conditions: OVCAR-8, 48 h, read-out: GI; outline: as §1
PC-3 = experiment: Growth inhibition of human PC3 cells at 10 uM after 48 hrs by sulforhodamine B assay relative to control; conditions: PC-3, 48 h, read-out: GI; outline: as §1
SK-MEL-2 = experiment: Growth inhibition of human SK-MEL-2 cells at 10 uM after 48 hrs by sulforhodamine B assay relative to control; conditions: SK-MEL-2, 48 h, read-out: GI; outline: as §1
[10] = Growth inhibition of human HCT15 cells at 10 uM after 48 hrs by sulforhodamine B assay relative to control; conditions: HCT-15, 48 h, read-out: GI; outline: as §2
HT-29 = experiment: Growth inhibition of human HT-29 cells at 10 uM after 48 hrs by sulforhodamine B assay relative to control; conditions: HT-29, 48 h, read-out: GI; outline: as §2
NCI-H23 = experiment: Growth inhibition of human NCI-H23 cells at 10 uM after 48 hrs by sulforhodamine B assay relative to control; conditions: NCI-H23, 48 h, read-out: GI; outline: as §1
SW-620 = experiment: Growth inhibition of human SW620 cells at 10 uM after 48 hrs by sulforhodamine B assay relative to control; conditions: SW-620, 48 h, read-out: GI; outline: as §1
CAKI-1 = experiment: Growth inhibition of human CAKI-1 cells at 10 uM after 48 hrs by sulforhodamine B assay relative to control; conditions: CAKI-1, 48 h, read-out: GI; outline: as §2
[11] = Growth inhibition of human LOXIMVI cells at 10 uM after 48 hrs by sulforhodamine B assay relative to control; conditions: LOX IMVI, read-out: GI; outline: as §2
[12] = Growth inhibition of human UACC257 cells at 10 uM after 48 hrs by sulforhodamine B assay relative to control; conditions: UACC-257, 48 h, read-out: GI; outline: as §3
Malme-3M = experiment: Growth inhibition of human MALME-3M cells at 10 uM after 48 hrs by sulforhodamine B assay relative to control; conditions: read-out: GI; outline: as §2
[13] = Growth inhibition of human OVCAR4 cells at 10 uM after 48 hrs by sulforhodamine B assay relative to control; conditions: OVCAR-4, 48 h, read-out: GI; outline: as §1
[14] = Growth inhibition of human HOP92 cells at 10 uM after 48 hrs by sulforhodamine B assay relative to control; conditions: HOP-92, 48 h, read-out: GI; outline: as §2
K562 = experiment: Growth inhibition of human K562 cells at 10 uM after 48 hrs by sulforhodamine B assay relative to control; conditions: K562, 48 h, read-out: GI; outline: as §2
786-0 = experiment: Growth inhibition of human 786-0 cells at 10 uM after 48 hrs by sulforhodamine B assay relative to control; conditions: 786-0, 48 h, read-out: GI; outline: as §2
IGROV-1 = experiment: Growth inhibition of human IGROV1 cells at 10 uM after 48 hrs by sulforhodamine B assay relative to control; conditions: IGROV-1, 48 h, read-out: GI; outline: as §2

SMILES | inhibition of growth at 10 µM [1] [%] | inhibition of growth at 10 µM (CCRF-CEM) [%] | inhibition of growth at 10 µM (RPMI-8226) [%] | inhibition of growth at 10 µM (U-251) [%] | inhibition of growth at 10 µM [2] [%] | inhibition of growth at 10 µM (T47D) [%] | inhibition of growth at 10 µM (SR) [%] | inhibition of growth at 10 µM (MCF7) [%] | inhibition of growth at 10 µM (MDA-MB-435) [%] | inhibition of growth at 10 µM [4] [%] | inhibition of growth at 10 µM [6] [%] | inhibition of growth at 10 µM (MDA-MB-468) [%] | inhibition of growth at 10 µM (HCT-116) [%] | inhibition of growth at 10 µM (NCI-H522) [%] | inhibition of growth at 10 µM (HL-60(TB)) [%] | inhibition of growth at 10 µM (PC-3) [%] | inhibition of growth at 10 µM (SK-MEL-2) [%] | inhibition of growth at 10 µM (SW-620) [%] | inhibition of growth at 10 µM (CAKI-1) [%] | inhibition of growth at 10 µM [11] [%] | other results
COc1ccc(/C=C/c2oc3c(OC)c4occc4c(OC)c3c(=O)c2CN2CCOCC2)cc1 | 66 | 87 | 61 | – | – | – | – | – | – | – | – | – | – | – | – | – | – | – | – | – | inhibition of growth at 10 µM (SK-MEL-5): 84%
COc1ccc(-c2cc(=O)c3c(OC)c4ccoc4cc3o2)cc1 | – | – | – | 62 | 60 | – | – | – | – | – | – | – | – | – | – | – | – | – | – | – | inhibition of growth at 10 µM [3]: 62%
COc1c(C(=O)/C=C/c2ccc(Cl)cc2)c(O)cc2occc12 | – | 60 | 66 | – | – | 67 | 63 | 64 | – | – | – | – | – | – | – | – | – | – | – | – | –
COc1c2c(c(Br)c3occc13)O/C(=C\c1ccccc1)C2=O | 85 | 79 | 94 | 73 | 65 | – | 79 | 84 | 74 | 79 | 86 | 93 | 77 | 62 | 64 | 66 | 88 | 60 | 87 | 65 | inhibition of growth at 10 µM (NCI-H460): 83%; inhibition of growth at 10 µM [5]: 66%; inhibition of growth at 10 µM [7]: 75%; inhibition of growth at 10 µM [8]: 93%; inhibition of growth at 10 µM (TK-10): 61%; inhibition of growth at 10 µM [9]: 70%; inhibition of growth at 10 µM [10]: 60%; inhibition of growth at 10 µM (HT-29): 72%; inhibition of growth at 10 µM (NCI-H23): 78%; inhibition of growth at 10 µM (SK-MEL-5): 67%
COc1c2c(c(Br)c3occc13)O/C(=C\c1ccc(Cl)cc1)C2=O | 85 | 79 | 91 | 62 | 67 | 60 | 82 | 79 | 82 | 61 | 67 | 80 | 83 | 64 | 74 | 69 | 84 | 63 | 80 | 65 | inhibition of growth at 10 µM [12]: 61%; inhibition of growth at 10 µM (Malme-3M): 65%; inhibition of growth at 10 µM [8]: 78%; inhibition of growth at 10 µM (HT-29): 63%
COc1c2ccoc2c(Br)c2oc(-c3ccc(Cl)cc3)cc(=O)c12 | – | – | – | – | – | – | – | – | – | – | – | – | – | – | – | – | – | – | – | – | inhibition of growth at 10 µM [13]: 72%
COc1ccc(/C=C/c2cc(=O)c3c(OC)c4ccoc4c(Br)c3o2)cc1 | – | – | – | – | – | – | – | – | – | – | – | – | – | 62 | – | – | – | – | – | – | –
COc1ccc(/C=C2\Oc3c(c(OC)c4ccoc4c3Br)C2=O)cc1 | 67 | – | 71 | – | – | – | 60 | 60 | – | – | – | – | 62 | – | – | – | – | – | 61 | – | inhibition of growth at 10 µM [7]: 60%
C=CCOc1cc2oc(-c3ccc(OC)cc3)cc(=O)c2c(OC)c1C=O | – | – | – | – | – | – | – | – | – | – | – | – | – | – | – | – | – | – | – | – | inhibition of growth at 10 µM [14]: 66%
C=CCOc1cc2oc(-c3ccc(Cl)cc3)cc(=O)c2c(OC)c1C=O | – | – | 96 | 68 | – | 72 | – | 85 | 73 | 78 | 81 | 91 | 89 | 93 | 75 | 76 | 75 | 69 | – | 99 | inhibition of growth at 10 µM (NCI-H460): 61%; inhibition of growth at 10 µM (TK-10): 73%; inhibition of growth at 10 µM (K562): 76%; inhibition of growth at 10 µM (786-0): 65%; inhibition of growth at 10 µM [9]: 66%; inhibition of growth at 10 µM [3]: 74%; inhibition of growth at 10 µM (IGROV-1): 62%; inhibition of growth at 10 µM (NCI-H23): 61%; inhibition of growth at 10 µM [14]: 97%
